Bioassay records deposited in PubChem BioAssay by several laboratories.
Only some compounds are listed: those with a hit (about 2.5% of all), similar ones and a draw of the others.
TRPC4 potent: allosterically enhances the mouse TRPC4 cation channel; Q9QUQ5; HEK293 TRPC4beta/mu-opioid, DAMGO EC20, Fluo-4 Ca2+ flux; hits give high values; B-score at 10 µM; 310,000 tested, 0.42% active; AID 2227;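 active means B-score of calcium response area above 5 SD of library B-scores, with initial fluorescence ratio within 5 SD of library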;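 further: B-score of integrated fluorescence ratio over time as area under calcium response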
Target sequence (Q9QUQ5 whole entry, looked up): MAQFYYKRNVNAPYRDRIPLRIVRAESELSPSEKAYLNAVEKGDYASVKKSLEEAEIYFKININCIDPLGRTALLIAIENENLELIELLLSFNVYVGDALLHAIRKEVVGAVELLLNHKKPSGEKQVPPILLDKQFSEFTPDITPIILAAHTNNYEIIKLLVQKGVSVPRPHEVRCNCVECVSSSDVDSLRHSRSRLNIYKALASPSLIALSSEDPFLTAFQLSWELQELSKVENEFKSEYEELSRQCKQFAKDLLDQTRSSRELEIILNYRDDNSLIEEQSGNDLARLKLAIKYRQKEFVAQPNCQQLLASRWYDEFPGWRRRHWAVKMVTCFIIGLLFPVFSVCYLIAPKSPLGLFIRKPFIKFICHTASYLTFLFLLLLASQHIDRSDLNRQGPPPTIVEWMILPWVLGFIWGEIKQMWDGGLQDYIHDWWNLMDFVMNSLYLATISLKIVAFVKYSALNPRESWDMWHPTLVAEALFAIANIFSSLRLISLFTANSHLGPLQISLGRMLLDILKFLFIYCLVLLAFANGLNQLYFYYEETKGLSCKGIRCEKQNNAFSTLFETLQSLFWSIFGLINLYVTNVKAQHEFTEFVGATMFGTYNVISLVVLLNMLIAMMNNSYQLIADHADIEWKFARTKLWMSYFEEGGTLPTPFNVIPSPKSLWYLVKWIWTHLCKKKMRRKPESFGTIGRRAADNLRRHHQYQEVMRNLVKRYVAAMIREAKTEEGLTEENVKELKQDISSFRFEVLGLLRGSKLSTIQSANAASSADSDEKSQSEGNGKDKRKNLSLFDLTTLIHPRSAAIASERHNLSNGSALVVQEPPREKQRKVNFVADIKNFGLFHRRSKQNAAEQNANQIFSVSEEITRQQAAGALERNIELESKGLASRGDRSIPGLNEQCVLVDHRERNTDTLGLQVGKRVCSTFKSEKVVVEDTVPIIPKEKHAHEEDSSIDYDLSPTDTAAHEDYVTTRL
TRPC6 inh: inhibitors of mouse TRPC6 channel; Q61143; HEK293-TRPC6, membrane potential dye, ACh-evoked depolarization; hits give low values; B-score at 10 µM; 310,000 tested, 1.1% active; AID 2553;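 active means B-score under library mean minus 3 SD, initial fluorescence not abnormally high, positive integrated signal ratio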;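 further: B-score derived from integrated fluorescence ratio over the kinetic read; more negative B-score means stronger inhibition of depolarization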
TRPC4 inh: TRPC4 (mouse) channel inhibition; Q9QUQ5; HEK293 TRPC4beta/mu-opioid, DAMGO-evoked Fluo4 calcium flux; hits give low values; 300,000 tested, 0.39% active; B-score at 10 µM;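 active means B-score over 3 SD under the library average, no early fluorescence shift, positive overall ratio signal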
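material = TRPC4beta/mu-opioid receptor HEK293 cell line | probe or stimulus = sequential submaximal and maximal DAMGO stimulation | compound dosing = one concentration per compound | measured by = Fluo4 Ca2+ flux fluorescence | evaluation = integrated fluorescence ratio relative to baseline, converted to per-well B score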
TRPC6 act: activators of mouse TRPC6 channel; Q61143; HEK293-TRPC6 membrane potential dye fluorescence; hits give high values; B-score at 10 µM; 310,000 tested, 0.13% active;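 active means B-score of the integrated fluorescence ratio above library mean plus 3 SD, and starting fluorescence ratio within library mean plus 5 SD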;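 further: higher score means more depolarization so channel activation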
TRPC4 act: opens the mouse TRPC4 cation channel. Q9QUQ5. HEK293 TRPC4beta/mu-opioid, Fluo4 calcium fluorescence; hits give high values. B-score at 10 µM. 310,000 tested, 0.49% active;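 active means B-score above 5 SD of library B-scores, and initial fluorescence ratio not above library mean plus 5 SD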;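 further: positive B-score marks a calcium rise read as TRPC4 activation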
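Material: TRPC4beta and mu-opioid receptor HEK293 stable cells | Incubation: 45 min room-temperature Fluo4 loading, 110 s read | Detection: Kinetic Fluo4 calcium fluorescence | Measure: Integrated baseline-normalised fluorescence ratio, converted to per-well B score | Benchmarks: Low control buffer alone, high control maximal DAMGO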
Platelet DG rel: platelet dense granule release activity. human platelet-rich plasma, SFLLRN dense granule ATP release, luminescence. inhibition, %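 (compounds screened at 7.5 µM in platelet-rich plasma)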. 300,000 tested, 0.22% active. AID 1663;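 active means mean replicate score, as percent of positive control, at or above 50; inconclusive means mean below 50 but at least one replicate at or above 50; inactive means mean and every replicate below 50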
HEK293 TRPC6 ctr: counter-screen for TRPC6 modulators: effect in parental HEK293 cells. membrane potential signal change, % at 10 µM. 2,400 tested, 51% active. shares compounds with TRPC6 inh. membrane potential dye fluorescence;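 active means membrane potential signal moves up or down beyond 5 SD from buffer-only wells, on both duplicate plates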
HEK293 MPD ctr 2: parental HEK293 nonspecific activity of TRPC6 modulators, second screen; shares compounds with TRPC6 inh; membrane potential dye fluorescence; after compound, maximal acetylcholine stimulation; inhibition, % at 10 µM; 2,400 tested, 14% active; AID 488926;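 active means membrane potential signal drops by more than 5 SD from the mean control signal, in both duplicate plates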;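 further: plate controls were acetylcholine ECmax control wells for no effect and buffer only wells for full effect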
TRPC4/MOR mod: tests whether TRPC6 modulators also affect mouse TRPC4; shares compounds with TRPC6 inh; HEK293 TRPC4/mu-opioid, membrane potential fluorescence; percent change from control (negative = decrease, positive = increase), % at 10 µM; 2,400 tested, 69% active; AID 488927;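 active means membrane potential signal moved up or down beyond 5 SD of buffer control wells, in both duplicate plates, actives on both sides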;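 further: plate controls were assay buffer wells for no effect and DAMGO maximal-effect wells for full effect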
TRPC4/MOR inh 2: mouse TRPC4 off-target activity of TRPC6 modulators, second screen; 2,400 tested, 55% active; inhibition, % at 10 µM; shares compounds with TRPC6 inh; HEK293 TRPC4/mu-opioid, membrane potential dye fluorescence; stimulated with maximal-effect DAMGO;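 active means drop in membrane potential signal beyond 5 SD of the control wells in both duplicate plates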;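 further: TRPC4 counter screen for TRPC6 hits run under conditions tuned for TRPC6 not TRPC4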
TRPC6 block conf: confirmation of mouse TRPC6 inhibitors; shares compounds with TRPC6 inh; HEK293-TRPC6, membrane potential dye, ACh-evoked depolarization; inhibition, % at 10 µM; 3,300 tested, 43% active;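 active means fluorescence ratio falls more than 5 SD below the full-stimulation control mean, in both duplicate runs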;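 further: integrated fluorescence ratio of peak minus minimum over baseline after agonist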
TRPC6 act conf: mouse TRPC6 activator confirmation. shares compounds with TRPC6 inh. HEK293-TRPC6 membrane potential dye fluorescence, FDSS. activation, % at 10 µM. 2,800 tested, 11% active;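 active means ratio signal rise beyond 5 SD above unstimulated control wells' mean, seen in both duplicate runs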;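 further: plate controls were buffer EC0 wells for no effect and acetylcholine ECmax response for full effect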
* marks the source's active call; other numbers are inactive results.

`CCOC(=O)c1cc(C)n(-c2c(C)n(C)n(-c3ccccc3)c2=O)c1C` gave TRPC4 potent inactive, TRPC6 inh -6*, TRPC4 inh inactive, TRPC6 act inactive, TRPC4 act inactive, Platelet DG rel -0.6, HEK293 TRPC6 ctr inactive, HEK293 MPD ctr 2 inactive, TRPC4/MOR mod inactive, TRPC4/MOR inh 2 inactive, TRPC6 block conf inactive and TRPC6 act conf inactive.
c1ccc(CCCN2CCN(c3ccccn3)CC2)cc1 was read as TRPC4 potent inactive, TRPC6 inh inactive, TRPC4 inh inactive, TRPC6 act inactive, TRPC4 act inactive and Platelet DG rel -6.6.
For C[C@@]12C(=O)N(c3ccc(C(F)(F)F)cc3)C(=O)N1[C@@H]1c3ccccc3OC[C@@H]1[C@H]2c1ccccc1 the results were TRPC4 potent inactive, TRPC6 inh inactive, TRPC4 inh inactive, TRPC6 act inactive, TRPC4 act inactive and Platelet DG rel -1.3.
Screening COc1ccc(-c2coc3cc(O)cc(O)c3c2=O)cc1 returned TRPC4 potent inactive, TRPC6 inh inactive, TRPC4 inh inactive, TRPC6 act inactive, TRPC4 act inactive and Platelet DG rel 2.9.
Cc1ccn2c(NC(=O)C(C)(C)Oc3ccc(Cl)cc3)c(-c3cccs3)nc2c1 was read as TRPC4 potent inactive, TRPC6 inh -8.79*, TRPC4 inh inactive, TRPC6 act inactive, TRPC4 act inactive, Platelet DG rel -1.2, HEK293 TRPC6 ctr -120.0%*, HEK293 MPD ctr 2 inactive, TRPC4/MOR mod -26.0%*, TRPC4/MOR inh 2 87.5%*, TRPC6 block conf 58.0%* and TRPC6 act conf inactive.
For O=C(CSc1nnc2ccc(-c3ccc(Br)cc3)nn12)NCC1CCCO1 (stereo unspecified) the results were TRPC4 potent inactive, TRPC6 inh inactive, TRPC4 inh inactive, TRPC6 act inactive, TRPC4 act inactive and Platelet DG rel 15.0.
`COC(=O)c1ccc2c(c1)C(C)(C)C(/C=C/c1ccccc1O)=[N+]2C` gave TRPC4 potent inactive, TRPC6 inh -10.3*, TRPC4 inh inactive, TRPC6 act inactive, TRPC4 act inactive, Platelet DG rel 19.5, HEK293 TRPC6 ctr 410.0%*, HEK293 MPD ctr 2 199.0%*, TRPC4/MOR mod -207.5%*, TRPC4/MOR inh 2 99.0%*, TRPC6 block conf 106.5%* and TRPC6 act conf inactive.
